Laboratory results taken from ChEMBL document CHEMBL5653613 (Mol Cancer Ther, 2013).
Activity calls are given as the source filed them. No cut-off for these calls is given here.

What was measured:
[1] = Cmax in athymic mouse xenografted with human GTL-16 cells at 6.25 mg/kg, po qd for 14 days consecutively; format: ADME, organism-based; settings: in vivo, time 14 day
[2] = Cmax in athymic mouse xenografted with human GTL-16 cells upto 50 mg/kg, po qd for 14 days consecutively; format: ADME, organism-based; settings: in vivo, time 14 day
MCF7 [3] = test: Induction of apoptosis in human MCF7 cells assessed as early cells at 5 umol/L incubated for 3 days by Annexin V/PI staining based flow cytometry (reference value: 0.1 %); format: functional; settings: dose 5 µmol/L; time 3 day; at 5 µM
MCF7 [4] = test: Induction of apoptosis in human MCF7 cells assessed as late cells at 5 umol/L incubated for 3 days by Annexin V/PI staining based flow cytometry (reference value: 1.4 %); format: functional; settings: dose 5 µmol/L; time 3 day; at 5 µM
ZR-75-1 [5] = test: Induction of apoptosis in human ZR-75-1 cells assessed as late cells at 5 umol/L incubated for 3 days by Annexin V/PI staining based flow cytometry (reference value: 3.8 %); format: functional; settings: dose 5 µmol/L; time 3 day; at 5 µM
ZR-75-1 [6] = test: Induction of polyploidy in human ZR-75-1 cells at 1 umol/L incubated for 72 hrs by microscopic analysis relative to control; format: functional; settings: dose 1 µmol/L, at 1 µM
Procedure, shortened: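 Cells stained with Hema-3 and photographed under a light microscope with CCD camera. Polyploid cells scored as percent of the population.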

ZR-75-1 [7] = test: Induction of cell death of human ZR-75-1 cells with RON-/- at 5 umol/L incubated for 72 hrs followed by media replacement without compound measured upto 10 days by microscopic analysis; format: functional, cell-based; settings: dose 5.0 µmol/L
MCF7 [8] = test: Induction of polyploidy in human MCF7 cells assessed as cells with 16N chromosome contents at 5 uM incubated for 24 hrs by PI staining based flow cytometry (reference value: 0); format: functional
T47D [9] = test: Induction of polyploidy in human T47D cells assessed as cells with 2N chromosome contents at 5 uM incubated for 24 hrs by PI staining based flow cytometry (reference value: 48); format: functional
T47D [10] = test: Induction of polyploidy in human T47D cells assessed as cells with 4N chromosome contents at 5 uM incubated for 24 hrs by PI staining based flow cytometry (reference value: 35); format: functional
T47D [11] = test: Induction of polyploidy in human T47D cells assessed as cells with 4N chromosome contents at 5 uM incubated for 48 hrs by PI staining based flow cytometry (reference value: 35); format: functional
[12] = (§1) Effect on doxorubicin resistance in human T47D cells with compound-induced polyploidy assessed as change in doxorubicin-induced cytotoxicity by measuring increase in doxorubicin IC50 at 5 umol/L preincubated for 72 hrs followed by compound washout and subsequent doxorubicin treatment for 72 hrs by MTS assay; format: functional, cell-based
[13] = as §1, with “in human ZR-75-1 cells with” for “in human T47D cells with”, “increase in DOX IC50 at” for “increase in doxorubicin IC50 at”; format: functional, cell-based

Q: For `CCOc1ccn(-c2ccc(F)cc2)c(=O)c1C(=O)Nc1ccc(Oc2ccnc(N)c2Cl)c(F)c1` [BMS-777607], which Cmax [1] is on record?
A: The Cmax was 4.5 µM.

Q: And the Cmax [2]?
A: Its Cmax is 43.7 µM.

Q: And the Activity (MCF7 [3])?
A: Its Activity is 0.2%.

Q: What about the Activity (MCF7 [4]) of the same compound?
A: Its Activity is 2%.

Q: What about the Activity (ZR-75-1 [5]) of the same compound?
A: Its Activity is 7.4%.

Q: What about the Activity (ZR-75-1 [6]) of the same compound?
A: Its Activity is 11%.

Q: And the Activity (ZR-75-1 [7])?
A: The Activity was “inactive”.

Q: And the Activity (MCF7 [8])?
A: Its Activity is 0.

Q: What about the Activity (T47D [9]) of the same compound?
A: Its Activity is 7.5.

Q: And the Activity (T47D [10])?
A: The Activity was 20.

Q: And the Activity (T47D [11])?
A: Its Activity is 22.

Q: And the IC50 [12]?
A: The IC50 was 1420 nM.

Q: And the IC50 [13]?
A: Its IC50 is 1180 nM.
